These results are taken from ChEMBL document CHEMBL1133020, “Structure-based design, synthesis, and biological evaluation of novel pyrrolyl aryl sulfones: HIV-1 non-nucleoside reverse transcriptase inhibitors active at nanomolar concentrations” (J Med Chem, 2000).

For assay [1], the system named is MT4. Description: 50% cytotoxic concentration against mock-infected MT-4 cells using MTT method. Format: functional. The note with it: Homo sapiens. An outline of the steps: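 Viability of mock-infected MT-4 cells run in parallel with the antiviral assay; viable cells counted by MTT; CC50 = dose (µM) reducing viability by 50%.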
In general terms: Formazan colour is commonly taken as a measure of viable cells.

Assay [2] has as its system MT4. Description: Effective concentration against HIV-1 induced cytopathicity in MT-4 cells using MTT method. Format: functional, cell-based. To be noted: Homo sapiens. An outline of the steps:
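MT-4 cells acutely infected with HIV-1; inhibition of virus-induced cytopathicity; viable cells determined by MTT; EC50 = dose (µM) giving 50% protection from cytopathicity.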

Assay [3] is described as follows: Selectivity index, ratio of CC50 to EC50. It counts as functional. An outline of the steps: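 Ratio of CC50 (mock-infected MT-4 viability, MTT) to EC50 (protection of MT-4 cells from HIV-1 cytopathicity, MTT).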

Each structure is given as a SMILES string. Some results are limits rather than exact numbers.

For orientation: CC50 means the concentration that lowers cell viability or growth by half. Read a high CC50 as lower toxicity to the cells. By EC50 is commonly meant the concentration at which the effect is half-maximal. Low values mean an effect from little substance, high ones a need for much substance.

In the assay with MT4 [1], `CCOC(=O)c1cc(C)cn1S(=O)(=O)c1cc(Cl)ccc1N` gave a CC50 of more than 200 µM. In addition, the response with MT4 [2] was half-maximal at 0.09 µM (EC50). In addition, in assay [3], the Selectivity is more than 2220.
In the same order, the values of `CCOC(=O)c1cc(COc2ccccc2)cn1S(=O)(=O)c1cc(Cl)ccc1N` are more than 200 µM, 4.1 µM and more than 49.
Take `Cc1ccnc2c1NC(=O)c1cccnc1N2C1CC1` [NEVIRAPINE]: the CC50 in the assay with MT4 [1] is more than 200 µM. Moreover, a half-maximal effect in the assay on MT4 [2] (EC50) was put at 0.35 µM.
In the case of `C=Cc1cc(C(=O)OCC)n(S(=O)(=O)c2cc(Cl)ccc2N)c1`, the CC50 in the assay on MT4 [1] is 47 µM. The compound further displayed an EC50 in the assay with MT4 [2] of 0.17 µM. Further, the Selectivity in assay [3] was found to be 274.
In the same order, the values of `CCOC(=O)c1cc(CO)cn1S(=O)(=O)c1cc(Cl)ccc1N` are 240 µM, 0.045 µM and 5330.
In the assay with MT4 [1], `CC(C)OC(=O)c1cc(CO)cn1S(=O)(=O)c1cc(Cl)ccc1N` displayed a CC50 of 116 µM. This compound also showed an EC50 in the assay on MT4 [2] of 0.1 µM. Moreover, the Selectivity in assay [3] was 1160.
In the same order, the values of `CC(C)OC(=O)c1cc(CNc2ccccc2)cn1S(=O)(=O)c1cc(Cl)ccc1N` are 40 µM, 0.2 µM and 200.
In the same order, the values of `CCOC(=O)c1cc(CNc2ccccc2)cn1S(=O)(=O)c1cc(Cl)ccc1N` are more than 200 µM, 3.1 µM and more than 55.5.
In the assay on MT4 [1], `CCOC(=O)c1cccn1S(=O)(=O)c1cc(Cl)ccc1-n1cccc1` yielded a CC50 of 110 µM. The 50% effective concentration (EC50) with MT4 [2] is more than 110 µM.
The compound `CCOC(=O)c1cccn1S(=O)(=O)c1cc(Cl)ccc1N` registered a CC50 with MT4 [1] of more than 200 µM. In addition, the Selectivity in assay [3] was more than 1430.
The compound `CCOC(=O)c1cc(COC)cn1S(=O)(=O)c1cc(Cl)ccc1N` returned a CC50 in the assay with MT4 [1] of more than 200 µM. In the assay with MT4 [2], a half-maximal response (EC50) required 0.4 µM. In addition, the Selectivity in assay [3] is more than 500.
The matching figures for `CCOC(=O)c1cc(C(C)O)cn1S(=O)(=O)c1cc(Cl)ccc1N` (stereo unspecified): 115 µM, 0.25 µM and 460.
Take `CCOC(=O)c1cccn1S(=O)(=O)c1c(N)cccc1Cl`: in the assay on MT4 [1], half-maximal cytotoxicity (CC50) was put at 180 µM. Besides, in the assay on MT4 [2], it took 72 µM to reach a half-maximal effect (EC50). In assay [3], the Selectivity turned out to be 2.5.
